These results are taken from ChEMBL document CHEMBL1154335, “2-(3-Thienyl)-5,6-dihydroxypyrimidine-4-carboxylic acids as inhibitors of HCV NS5B RdRp” (Bioorg Med Chem Lett, 2009).

Several values for one entry are separate records, joined by “and”; a condition that tells them apart may be missing. Equal entries are not always repeated. A value given as a limit tells only on which side of the number the result lay.

As a reminder, the IC50 is the concentration at which inhibition is half-maximal. Broadly, the bioavailability is the share of a dose that reaches the circulation, judged against a reference dose that is usually intravenous. The term EC50 denotes the concentration at which the effect is half-maximal. High values mean a less potent agent, low ones a more potent agent. The term AUC denotes the area under the concentration-time curve, a measure of exposure. A low value points to low exposure. What is called half-life is how long it takes for the measured level to halve. A higher half-life goes with slow decline. As a reminder, the Vd is a proportionality between amount in the body and measured concentration, not a real space. Lower therefore signals little distribution into tissue.

Data set [1] deals with Hepatitis C virus. The data set can be described thus: Inhibition of HCV1b Cdelta55 NS5B polymerase. Type of data set: functional, organism-based, Hepatitis C virus subtype 1b.
Data set [2] can be described thus: Oral bioavailability in rat at 3 mg/kg. In kind it is ADME, organism-based. As to conditions: in vivo. The method in brief:
(§1)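 Rat, oral dose of 3 mg/kg; plasma exposure (AUC) measured and oral bioavailability derived.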

A short description of data set [3]: Protein binding in rat serum. Type of data set: ADME, cell-free. As to conditions: read-out: PB. In short, it runs like this:
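Binding to rat serum proteins measured.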

In data set [4] the test system is Hepatitis C virus. The data set can be described thus: Inhibition of HCV2a Cdelta21 NS5B polymerase. In kind it is functional, Hepatitis C virus subtype 2a.
The subject of data set [5] is Hepatitis C virus. The experiment in a line: Inhibition of HCV con1 Cdelta55 NS5B polymerase G152E mutant. Type of data set: functional, Hepacivirus hominis. As to conditions: isolate Con1. In short, it runs like this: (§2)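 IC50 determined on isolated recombinant NS5B polymerase carrying a single P156S or G152E substitution. These substitutions were identified in replicon colonies selected with […]. Wild-type enzyme was run alongside as the reference.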

Data set [6] relates to Hepatitis C virus. The experiment in a line: Antiviral activity against Hepatitis C virus subtype 2a infected in human HuH7 cells by replicon assay. Type of data set: functional, organism-based, Hepacivirus hominis, genotype 2a, Huh-7. In short, it runs like this:
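Full-length HCV genotype 2a infectivity assay; EC50 determined.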
(A replicon is a self-replicating genome or part of one, used to study replication in cells.)

Data set [7] in a line: Bioavailability in intramuscular dosed rat. In kind it is ADME, organism-based. As to conditions: in vivo, im. The method in brief:
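Rat, intramuscular administration; plasma exposure measured to derive bioavailability.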

Data set [8] can be described thus: Metabolic stability in rat assessed as compound turnover at 3 mg/kg, iv. Particulars: in vivo, read-out: Stability. Type of data set: ADME, organism-based. Also on record: dose 3 mg/kg, route intravenous. The method in brief:
(§3)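 Rat, single intravenous dose of 3 mg/kg; plasma sampled for half-life, volume of distribution and turnover (clearance).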

Data set [9] can be described thus: AUC in rat plasma at 3 mg/kg, po. In kind it is ADME, organism-based. Further details: dose 3 mg/kg, route oral. The method in brief:
as §1

For data set [10], the system named is Hepatitis C virus. The experiment in a line: Inhibition of HCV1b Cdelta21 NS5B polymerase. In kind it is functional, Hepatitis C virus subtype 1b.
Data set [11] concerns Hepatitis C virus. The experiment in a line: Inhibition of wild type HCV con1 Cdelta55 NS5B polymerase. In kind it is functional, Hepacivirus hominis. As to conditions: isolate Con1. In short, it runs like this: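 Recombinant NS5B truncated by 55 C-terminal residues (ΔC55), genotype 1b HCV; IC50 determined from enzyme inhibition.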
Data set [12] can be described thus: Half life in rat plasma at 3 mg/kg, iv. Type of data set: ADME, organism-based. Also on record: dose 3 mg/kg, route intravenous. The method in brief: as §3
The subject of data set [13] is Hepatitis C virus. The experiment in a line: Antiviral activity against Hepatitis C virus subtype 1b infected in human HuH7 cells by replicon assay. Type of data set: functional, organism-based, Hepacivirus hominis. Particulars: genotype 1b, Huh-7.
Data set [14] can be described thus: Inhibition of HCV3a Cdelta21 NS5B polymerase. Further details: species or system Hepatitis C virus subtype 3a.
A short description of data set [15]: Volume of distribution in rat at 3 mg/kg, iv. Further details: dose 3 mg/kg, route intravenous. Particulars: in vivo. Type of data set: ADME, organism-based. The method in brief: as §3
A short description of data set [16]: Inhibition of HCV2b Cdelta21 NS5B polymerase. Also on record: species or system Hepatitis C virus subtype 2b.
Data set [17] relates to Hepatitis C virus. The experiment in a line: Inhibition of HCV con1 Cdelta55 NS5B polymerase P156S mutant. Type of data set: functional, Hepacivirus hominis. Particulars: isolate Con1. In short, it runs like this: as §2
Setting [18] is: Hepatitis C virus, genotype 2a, Huh-7.

`O=C(O)c1nc(-c2ccsc2)nc(O)c1O` displayed an IC50 with Hepatitis C virus [1] of 6150 nM.
Turning to `O=C(Nc1cscc1-c1nc(O)c(O)c(C(=O)O)n1)NS(=O)(=O)c1cccc2ccccc12`, the bioavailability is 2% in data set [2] and 89% in data set [7]. For the same compound, the fraction unbound in data set [3] is less than 0.01. The IC50 with Hepatitis C virus [4] came to 2.1 nM; in the data set on Hepatitis C virus [5], 300 nM; in the data set with Hepatitis C virus [1] it was 36 nM; in the data set on Hepatitis C virus [10] it was 5.6 nM; with Hepatitis C virus [11], 40 nM; in data set [14], 3.9 nM. Moreover, the IC50 in [16] was 5.8 nM. The EC50 is 3700 nM and 9600 nM in the data set on Hepatitis C virus [6] (huh-7); 3600 nM in the data set with Hepatitis C virus [13]. Also, the clearance in [8] turned out to be 0.2 mL/min/kg. The same compound displayed an AUC in data set [9] of 3.3 µM·h. Besides, the half-life in data set [12] was 15 h. Moreover, in [15], the Vd stood at 0.1 L/kg.
In turn, `O=C(Nc1cscc1-c1nc(O)c(O)c(C(=O)O)n1)NS(=O)(=O)c1ccc2ccccc2c1` gave a half-inhibitory concentration (IC50) in the data set with Hepatitis C virus [1] of 48 nM. Besides, the EC50 in the data set with Hepatitis C virus [13] is 32000 nM.
Turning to `O=C(Nc1cscc1-c1nc(O)c(O)c(C(=O)O)n1)NS(=O)(=O)c1cccc(Cl)c1Cl`, the 50% effective concentration (EC50) in the data set on Hepatitis C virus [6] (setting [18]) came to 4900 nM; in the data set with Hepatitis C virus [13] it was 2400 nM. This compound returned an IC50 with Hepatitis C virus [1] of 12 nM.
The compound `CS(=O)(=O)NC(=O)Nc1cscc1-c1nc(O)c(O)c(C(=O)O)n1` yielded an IC50 with Hepatitis C virus [1] of 426 nM.
On the same count and under the same terms, to `CC(C)(C)OC(=O)Nc1cscc1-c1nc(O)c(O)c(C(=O)O)n1` belongs 8280 nM; to `O=C(Nc1cscc1-c1nc(O)c(O)c(C(=O)O)n1)OCc1ccccc1`, 326 nM; to `O=C(Nc1sccc1-c1nc(O)c(O)c(C(=O)O)n1)OCc1ccccc1`, 343 nM.
The compound `Cc1ccccc1S(=O)(=O)NC(=O)Nc1cscc1-c1nc(O)c(O)c(C(=O)O)n1` came in with an IC50 in the data set with Hepatitis C virus [1] of 47 nM. This compound also had an EC50 in the data set with Hepatitis C virus [13] of 16000 nM.
For `O=C(Nc1cscc1-c1nc(O)c(O)c(C(=O)O)n1)NS(=O)(=O)c1ccccc1Br`, the IC50 in the data set with Hepatitis C virus [17] is 70 nM; in the data set with Hepatitis C virus [5], 400 nM; in the data set with Hepatitis C virus [1], 74 nM; with Hepatitis C virus [11], 60 nM. The compound also came in with an EC50 in the data set on Hepatitis C virus [13] of 3400 nM.
In the data set with Hepatitis C virus [1], `O=C(Nc1cscc1-c1nc(O)c(O)c(C(=O)O)n1)NS(=O)(=O)c1cccc(Br)c1` gave an IC50 of 38 nM. The compound also returned a 50% effective concentration (EC50) with Hepatitis C virus [13] of 37000 nM.
In the data set with Hepatitis C virus [1], `O=C(Nc1cscc1-c1nc(O)c(O)c(C(=O)O)n1)NS(=O)(=O)c1ccc(Cl)cc1` gave an IC50 of 85 nM. This compound also yielded an EC50 in the data set on Hepatitis C virus [13] of 26000 nM.
The corresponding values for `O=C(Nc1cscc1-c1nc(O)c(O)c(C(=O)O)n1)NS(=O)(=O)c1ccccc1` are 62 nM and 32000 nM.
As to `O=C(Nc1cscc1-c1nc(O)c(O)c(C(=O)O)n1)NS(=O)(=O)c1ccccc1Cl`, the EC50 with Hepatitis C virus [6] (setting [18]) amounted to 6600 nM; in the data set on Hepatitis C virus [13], 2600 nM. This compound also returned an IC50 in the data set with Hepatitis C virus [1] of 78 nM.
Take `O=C(Cc1ccccc1Cl)Nc1cscc1-c1nc(O)c(O)c(C(=O)O)n1`: it took 2610 nM to reach half-maximal inhibition in the data set with Hepatitis C virus [1] (IC50).
As to `O=C(NCc1ccccc1)Nc1cscc1-c1nc(O)c(O)c(C(=O)O)n1`, the IC50 in the data set with Hepatitis C virus [1] worked out at 873 nM. Against the preceding compound, the IC50 is about 3-fold lower.
In the data set on Hepatitis C virus [1], `O=C(NCc1ccccc1Cl)Nc1cscc1-c1nc(O)c(O)c(C(=O)O)n1` yielded an IC50 of 258 nM.
As for `O=C(NCc1ccccc1Cl)Nc1ccsc1-c1nc(O)c(O)c(C(=O)O)n1`, the values for the IC50 in the data set with Hepatitis C virus [17], in the data set on Hepatitis C virus [5] and in the data set on Hepatitis C virus [11] were 170 nM, 800 nM and 180 nM, respectively.
As to `O=C(O)c1nc(-c2cccs2)nc(O)c1O`, the IC50 in the data set with Hepatitis C virus [1] was found to be 2600 nM.
On to `Cn1c(-c2cccs2)nc(C(=O)O)c(O)c1=O`, for which the IC50 in the data set with Hepatitis C virus [17] turned out to be 5600 nM; with Hepatitis C virus [5], 3200 nM; in the data set with Hepatitis C virus [11], 4600 nM.
For `O=C(O)c1nc(-c2ccccc2)nc(O)c1O`, in the data set with Hepatitis C virus [1], the IC50 was determined as 30000 nM.
